According to ChEMBL document CHEMBL2163256, “6-(methylamino)hexane-1,2,3,4,5-pentanol 4-(((1S,2S)-1-hydroxy-2,3-dihydro-1H,1'H-[2,2-biinden]-2-yl)methyl)benzoate (PH46A): a novel small molecule with efficacy in murine models of colitis” (J Med Chem, 2012):
Activity calls are given as the source filed them. No cut-off for these calls is given here.

Columns and labels:
[1] = tested on: Mus musculus; experiment: Antiinflammatory activity against DSS-induced colitis BALB/c mouse model assessed as increase in colon lenght at 30 mg/kg, po qd for 7 days relative to vehicle-treated control; type: functional, organism-based; design: dose 30 mg/kg
Summary of the method: (§1)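 Female SPF BALB/c mice, 6−8 weeks old; colitis induced by 5% DSS in tap drinking water (renewed every second day) for 7 days. Daily oral dosing for 7 days as suspension/solution in 0.5% carboxymethyl cellulose/2% Tween 80. Daily body weight; DAI per mouse each day from weight loss, occult blood and stool consistency; colon length at autopsy. Mean ± SEM, n = 6−7.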

[2] = tested on: Mus musculus; experiment: Toxicity in DSS-induced colitis BALB/c mouse model assessed as overt reactions at 30 mg/kg, po qd for 7 days relative to vehicle-treated control; type: organism-based; design: dose 30 mg/kg, route oral; conditions: in vivo, 168 h
[3] = tested on: Mus musculus; experiment: Antiinflammatory activity against DSS-induced colitis BALB/c mouse model assessed as decrease in disease activity index at 30 mg/kg, po qd for 7 days relative to vehicle-treated control; type: functional, organism-based; design: dose 30 mg/kg; summary of the method: as §1
[4] = tested on: Mus musculus; experiment: Antiinflammatory activity in IL-10 -/- BALB/c mouse assessed as prevention of rectal prolapse at 300 mg/kg, po administered as divided dose 3 times a week for 9 weeks relative to vehicle-treated control; type: functional, organism-based; design: dose 300 mg/kg
Summary of the method: (§2)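 IL-10−/− BALB/c-background mice, bred SPF, treated from 6−8 weeks of age by oral gavage of 300 mg/kg/week in distilled water (vehicle), Mon/Wed/Fri, for 9 weeks. Weight, rectal bleeding and prolapse monitored. At 9 weeks serum SAA was measured by sandwich ELISA. Proximal colon (1 cm) was fixed, H&E-stained and scored blinded by two observers (maximum 4). n = 9 vehicle, 11 treated; Student's t test.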

[5] = tested on: Mus musculus; experiment: Antiinflammatory activity against DSS-induced colitis BALB/c mouse model assessed as increase in colon lenght at 10 mg/kg, po qd for 7 days relative to vehicle-treated control; type: functional, organism-based; design: dose 10 mg/kg; summary of the method: as §1
[6] = tested on: Mus musculus; experiment: Antiinflammatory activity against DSS-induced colitis BALB/c mouse model assessed as reduction in IL1b level at 30 mg/kg, po qd for 7 days measured on day 7 relative to vehicle-treated control; type: functional, organism-based; design: dose 30 mg/kg
Summary of the method: (§3)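 DSS colitis in female BALB/c mice (5% DSS in drinking water, 7 days, daily oral dosing). At autopsy, colon remaining after histology sampling snap-frozen, stored at −20 °C, thawed, contents removed, chopped and homogenized; supernatant protein determined. IL1b, IL6 and TNFα in colon supernatant by sandwich ELISA, expressed as ng/mg. Mean ± SEM, n = 6−7.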

[7] = tested on: Mus musculus; experiment: Antiinflammatory activity against po dosed DSS-induced colitis BALB/c mouse model assessed as reduction in TNFalpha level administered daily once for 7 days measured on day 7 relative to vehicle-treated control; type: functional, organism-based; summary of the method: as §3
[8] = tested on: Mus musculus; experiment: Antiinflammatory activity against DSS-induced colitis BALB/c mouse model assessed as prevention of body weight loss at 10 mg/kg, po qd for 7 days relative to vehicle-treated control; type: functional, organism-based; design: dose 10 mg/kg; summary of the method: as §1
[9] = tested on: Mus musculus; experiment: Antiinflammatory activity against po dosed DSS-induced colitis BALB/c mouse model assessed as reduction in histological colon damage score administered daily once for 7 days measured on day 7; type: functional, organism-based
Summary of the method: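 After 7 days of 5% DSS with daily oral dosing, about 1 cm distal colon was fixed in 10% formaldehyde-saline, paraffin-embedded, cut into 5 μm serial sections and H&E-stained. Scoring covered cell infiltration (0−3) and extent of injury (0−3), done blinded by two independent observers.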

[10] = tested on: Mus musculus; experiment: Antiinflammatory activity against DSS-induced colitis BALB/c mouse model assessed as reduction in IL6 level at 30 mg/kg, po qd for 7 days measured on day 7 relative to vehicle-treated control; type: functional, organism-based; design: dose 30 mg/kg; summary of the method: as §3
[11] = tested on: Mus musculus; experiment: Antiinflammatory activity in IL-10 -/- BALB/c mouse assessed as reduction in histological colon damage score at 300 mg/kg, po administered as divided dose 3 times a week for 9 weeks relative to vehicle-treated control; type: functional, organism-based; design: dose 300 mg/kg; summary of the method: as §2
[12] = tested on: Mus musculus; experiment: Antiinflammatory activity against po dosed DSS-induced colitis BALB/c mouse model assessed as reduction in IL6 level administered daily once for 7 days measured on day 7 relative to vehicle-treated control; type: functional, organism-based; summary of the method: as §3
[13] = tested on: Mus musculus; experiment: Antiinflammatory activity against po dosed DSS-induced colitis BALB/c mouse model assessed as decrease in disease activity index administered daily once for 7 days measured on day 7 relative to vehicle-treated control; type: functional, organism-based; summary of the method: as §1
[14] = tested on: Mus musculus; experiment: Antiinflammatory activity against po dosed DSS-induced colitis BALB/c mouse model assessed as reduction in shortening of colon administered daily once for 7 days measured on day 7 relative to vehicle-treated control; type: functional, organism-based; summary of the method: as §1
[15] = tested on: Mus musculus; experiment: Antiinflammatory activity in IL-10 -/- BALB/c mouse assessed as prevention of rectal bleeding at 300 mg/kg, po administered as divided dose 3 times a week for 9 weeks relative to vehicle-treated control; type: functional, organism-based; design: dose 300 mg/kg; summary of the method: as §2
[16] = tested on: Mus musculus; experiment: Antiinflammatory activity against DSS-induced colitis BALB/c mouse model assessed as decrease in disease activity index at 10 mg/kg, po qd for 7 days relative to vehicle-treated control; type: functional, organism-based; design: dose 10 mg/kg; summary of the method: as §1
[17] = tested on: Mus musculus; experiment: Antiinflammatory activity against po dosed DSS-induced colitis BALB/c mouse model assessed as reduction in IL1b level administered daily once for 7 days measured on day 7 relative to vehicle-treated control; type: functional, organism-based; summary of the method: as §3
[18] = tested on: Mus musculus; experiment: Antiinflammatory activity against DSS-induced colitis BALB/c mouse model assessed as reduction in TNFalpha level at 30 mg/kg, po qd for 7 days measured on day 7 relative to vehicle-treated control; type: functional, organism-based; design: dose 30 mg/kg; summary of the method: as §3
[19] = tested on: Mus musculus; experiment: Antiinflammatory activity in IL-10 -/- BALB/c mouse assessed as prevention of weight loss at 300 mg/kg, po administered as divided dose 3 times a week for 9 weeks relative to vehicle-treated control; type: functional, organism-based; design: dose 300 mg/kg; summary of the method: as §2
[20] = tested on: Mus musculus; experiment: Antiinflammatory activity against DSS-induced colitis BALB/c mouse model assessed as decrease in disease activity index at 30 mg/kg, po qd for 7 days measured on day 6 relative to vehicle-treated control; type: functional, organism-based; design: dose 30 mg/kg; summary of the method: as §1

`O=C(O)c1ccc(C[C@@]2(C3=Cc4ccccc4C3)Cc3ccccc3[C@@H]2O)cc1` was tested, and the Activity [1] was “Active”, the Activity [2] was “Non-toxic” and the Activity [3] was “inactive”.

`O=C(O)c1ccc(C[C@@]2(C3=Cc4ccccc4C3)Cc3ccccc3[C@H]2O)cc1` [listing 1 of 2 here] was tested, and the Activity [4] was “inactive”, the Activity [5] was “Active” and the Activity [1] was “Active”. The Activity [6] was “Active”, the Activity [7] was “Dose-dependent effect” and the Activity [8] was “Active”. The Activity [9] was “Dose-dependent effect”, the Activity [10] was “Active” and the Activity [11] was “Active”. The Activity [12] was “Dose-dependent effect”, the Activity [13] was “Dose-dependent effect” and the Activity [14] was “Dose-dependent effect”. For the same compound, the Activity [3] was “Active”, the Activity [15] was “inactive” and the Activity [16] was “Active”. For the same compound, the Activity [17] was “Dose-dependent effect”, the Activity [18] was “Active” and the Activity [19] was “inactive”.

For `O=C(O)c1ccc(C[C@]2(C3=Cc4ccccc4C3)Cc3ccccc3[C@@H]2O)cc1`, the Activity [1] was “Active”, the Activity [20] was “inactive” and the Activity [2] was “Non-toxic”. The Activity [3] was “Active”.

For `O=C(O)c1ccc(C[C@@]2(C3=Cc4ccccc4C3)Cc3ccccc3[C@H]2O)cc1` [listing 2 of 2 here], the Activity [2] was “Non-toxic”.
